Source: ChEMBL document CHEMBL3745596, “Chlorophenoxy aminoalkyl derivatives as histamine H(3)R ligands and antiseizure agents” (Bioorg Med Chem, 2016)
The source made the active and inactive calls. The calls are words filed in the database; no cut-off is given here.

How the values were obtained:
[1] = tested on: Rattus norvegicus; experiment: Anticonvulsant activity in ip dosed Sprague-Dawley rat assessed as protection against subcutaneous pentetrazole-induced seizure after 0.5 hrs; format: functional
[2] = tested on: Mus musculus; experiment: Neurotoxicity in ip dosed CF1 albino mouse after 0.5 hrs by rotarod test; format: toxicity, organism-based; conditions: in vivo
Summary of the method: (§1)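 Rotarod neurotoxicity in male albino CF-1 mice dosed ip with compound suspended in 0.5% methylcellulose. Animal placed on a 1 inch diameter knurled plastic rod rotating at 6 rpm. Neurotoxicity scored when the animal falls off three times within 1 min. Readout is number of animals toxic/number tested at the stated time after dosing. TD50 with 95% confidence interval from the quantitative study.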

[3] = tested on: Rattus norvegicus; experiment: Anticonvulsant activity in Sprague-Dawley rat assessed as protection against pilocarpine-induced convulsive status epilepticus at 50 mg/kg, ip; format: functional, organism-based
Summary of the method: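 Male Sprague Dawley rats (150–180 g) dosed ip, pilocarpine 50 mg/kg ip given; compound dosed immediately at first behavioral Stage 3 seizure or 30 min later. Number protected from Racine Stage 3 or greater seizures recorded.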

[4] = tested on: Mus musculus; experiment: Anticonvulsant activity in CF1 albino mouse assessed as protection against maximal electroshock-induced seizure at 30 mg/kg, ip after 0.5 hrs; format: functional, organism-based
Summary of the method: (§2)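 Male CF-1 mice dosed ip as suspension in 0.5% methylcellulose. Corneal electrodes deliver 60 Hz alternating current, 50 mA for […], after a drop of 0.5% tetracaine HCl in 0.9% NaCl per eye. Protection means abolition of hindlimb tonic extension; scored as protected/tested, or ED50 with 95% confidence interval.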

[5] = tested on: Mus musculus; experiment: Anticonvulsant activity in CF1 albino mouse assessed as protection against maximal electroshock-induced seizure at 100 mg/kg, ip after 4 hrs; format: functional, organism-based; summary of the method: as §2
[6] = tested on: Mus musculus; experiment: Neurotoxicity in CF1 albino mouse at 3 mg/kg, ip after 0.5 hrs by rotarod test; format: toxicity, organism-based; conditions: in vivo; summary of the method: as §1
[7] = tested on: Mus musculus; experiment: Neurotoxicity in CF1 albino mouse at 30 mg/kg, ip after 4 hrs by rotarod test; format: toxicity, organism-based; conditions: in vivo; summary of the method: as §1
[8] = tested on: Mus musculus; experiment: Neurotoxicity in CF1 albino mouse at 300 mg/kg, ip after 4 hrs by rotarod test; format: toxicity, organism-based; conditions: in vivo; summary of the method: as §1
[9] = tested on: Rattus norvegicus; experiment: Anticonvulsant activity in Sprague-Dawley rat assessed as protection against maximal electroshock-induced seizure at 30 mg/kg, ip after 0.5 hrs; format: functional, organism-based
[10] = tested on: Rattus norvegicus; experiment: Neurotoxicity in Sprague-Dawley rat at 30 mg/kg, ip after 0.5 hrs by rotarod test; format: toxicity, organism-based; conditions: in vivo
Summary of the method: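 Male Sprague–Dawley rats given compound ip as a suspension in 0.5% methylcellulose, groups of four. Rotarod: 1 inch knurled rod at 6 rpm; three falls within 1 min counts as neurotoxic. Scored as number toxic/number tested at pretreatment times between 0.25 and 4 h, or at the stated time.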

[11] = tested on: Mus musculus; experiment: Anticonvulsant activity in CF1 albino mouse assessed as protection against 6 Hz-psychomotor-induced seizure at 30 mg/kg, ip after 0.25 to 4 hrs; format: functional, organism-based
Summary of the method: (§3)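 Male CF-1 mice, ip suspension in 0.5% methylcellulose. Corneal stimulation 0.2 ms monopolar rectangular pulses at 6 Hz, 32 mA for 3 s via constant-current device; mice without minimal clonic phase seizure counted protected. Groups of four; read at 0.25, 0.5, 1, 2, 4 h; result as protected/tested.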

[12] = tested on: Mus musculus; experiment: Anticonvulsant activity in CF1 albino mouse assessed as protection against 6 Hz-psychomotor-induced seizure at 60 mg/kg, ip after 4 hrs; format: functional, organism-based; summary of the method: as §3

With `CC1CCCN(CCCCCCCOc2ccc(Cl)cc2)C1.O=C(O)C(=O)O` (configuration not stated) the ED50 [1] was over 50 mg/kg, the ED50 [2] was 5.35 mg/kg and the Activity [3] was “inactive”. The Activity [4] was “Active”, the Activity [5] was “Active” and the Activity [6] was “Non-toxic”. The Activity [7] was “Non-toxic”, the Activity [8] was “Non-toxic” and the Activity [9] was “Active”. The Activity [10] was “Non-toxic”, the Activity [11] was “inactive” and the Activity [12] was “inactive”.
